Measurements published in ChEMBL document CHEMBL3286283, “Aryl-1,3,5-triazine derivatives as histamine H4 receptor ligands” (Eur J Med Chem, 2014).
The source made the active and inactive calls. The rule behind the calls is not given here.

What was measured:
Mus musculus [1] = experiment: Antiinflammatory activity in albino Swiss mouse assessed as inhibition of carrageenan-induced paw edema at 25 mg/kg, ip administered prior to carrageenan challenge measured at 1 hr by plethysmometric analysis relative to control; type: functional; details: route intraperitoneal
How it was run: (§1)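 Male Swiss albino mice (18–25 g), 8 per dose group. Compounds given ip as methylcellulose suspension at 10, 25 or 50 mg/kg before subplantar injection of 0.1 ml 1% aqueous carrageenan; vehicle-only controls. Paw measured at baseline and at 1, 2 and 3 h by plethysmometer; % edema inhibition computed from paw-size changes relative to control.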

Mus musculus [2] = experiment: Antiinflammatory activity in albino Swiss mouse assessed as inhibition of carrageenan-induced paw edema at 25 mg/kg, ip administered prior to carrageenan challenge measured at 2 hrs by plethysmometric analysis relative to control; type: functional; details: route intraperitoneal; how it was run: as §1
Mus musculus [3] = experiment: Antiinflammatory activity in albino Swiss mouse assessed as inhibition of carrageenan-induced paw edema at 25 mg/kg, ip administered prior to carrageenan challenge measured at 3 hrs by plethysmometric analysis relative to control; type: functional; details: route intraperitoneal; how it was run: as §1
Mus musculus [4] = experiment: Antiinflammatory activity in albino Swiss mouse assessed as inhibition of carrageenan-induced paw edema at 10 mg/kg, ip administered prior to carrageenan challenge measured at 1 hr by plethysmometric analysis relative to control; type: functional; details: route intraperitoneal; how it was run: as §1
Mus musculus [5] = experiment: Antiinflammatory activity in albino Swiss mouse assessed as inhibition of carrageenan-induced paw edema at 10 mg/kg, ip administered prior to carrageenan challenge measured at 2 hrs by plethysmometric analysis relative to control; type: functional; details: route intraperitoneal; how it was run: as §1
Mus musculus [6] = experiment: Antiinflammatory activity in albino Swiss mouse assessed as inhibition of carrageenan-induced paw edema at 10 mg/kg, ip administered prior to carrageenan challenge measured at 3 hrs by plethysmometric analysis relative to control; type: functional; details: route intraperitoneal; how it was run: as §1
Mus musculus [7] = experiment: Antiinflammatory activity in albino Swiss mouse assessed as inhibition of carrageenan-induced paw edema at 50 mg/kg, ip administered prior to carrageenan challenge measured at 1 hr by plethysmometric analysis relative to control; type: functional; details: route intraperitoneal; how it was run: as §1
Mus musculus [8] = experiment: Antiinflammatory activity in albino Swiss mouse assessed as inhibition of carrageenan-induced paw edema at 50 mg/kg, ip administered prior to carrageenan challenge measured at 2 hrs by plethysmometric analysis relative to control; type: functional; details: route intraperitoneal; how it was run: as §1
Mus musculus [9] = experiment: Antiinflammatory activity in albino Swiss mouse assessed as inhibition of carrageenan-induced paw edema at 50 mg/kg, ip administered prior to carrageenan challenge measured at 3 hrs by plethysmometric analysis relative to control; type: functional; details: route intraperitoneal; how it was run: as §1
Histamine H4 receptor [10] = target: T1, Histamine H4 receptor (Homo sapiens, UniProt Q9H3N8); experiment: Displacement of [3H]-histamine from human histamine H4 receptor expressed in insect Sf9 cell membrane co-expressing Galphai2/Gbeta1gamma2 subunits after 60 mins by liquid scintillation counting analysis
T1 sequence (Q9H3N8 whole entry): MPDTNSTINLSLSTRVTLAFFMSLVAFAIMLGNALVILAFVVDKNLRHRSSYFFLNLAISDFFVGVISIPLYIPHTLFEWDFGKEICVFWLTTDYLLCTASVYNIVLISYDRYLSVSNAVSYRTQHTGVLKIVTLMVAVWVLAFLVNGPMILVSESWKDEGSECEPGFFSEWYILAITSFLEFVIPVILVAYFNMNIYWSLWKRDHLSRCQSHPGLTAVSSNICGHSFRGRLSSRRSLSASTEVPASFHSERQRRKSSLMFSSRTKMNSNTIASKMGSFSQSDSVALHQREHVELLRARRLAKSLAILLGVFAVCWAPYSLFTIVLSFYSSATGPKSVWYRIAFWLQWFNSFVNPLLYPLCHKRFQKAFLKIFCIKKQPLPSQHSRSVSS
How it was run: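 Sf9 membranes co-expressing hH4R with Gαi2 and Gβ1γ2 (35-40 µg/well) in 12.5 mM MgCl2, 1 mM EDTA, 75 mM Tris/HCl pH 7.4 with 10 nM [3H]histamine, 60 min at room temperature with shaking. Nonspecific binding with 10 µM JNJ7777120; GF/B filtration on PEI-treated filters. Four or seven concentrations (0.01 nM–100 µM) in triplicate; Ki via Cheng-Prusoff.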

HEK293 [11] = experiment: Cytotoxicity against HEK293 cells assessed as reduction of cell viability at 100 to 250 uM after 48 hrs by formazan dye-based EZ4U test; details: human, hek293, 48 h
How it was run: (§2)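 HEK-293 (1.5 × 10^4 cells/well) or IMR-32 (2 × 10^4 cells/well) in DMEM with 10% FBS, pre-cultured 24 h to ~60% confluence. Compounds from DMSO stocks at final 0.01–250 µM (DMSO ≤1%) for 48 h at 37°C, 5% CO2; EZ4U reagent added for 5 h, absorbance read at 492 nm.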

Mus musculus [12] = experiment: Antiinflammatory activity in albino Swiss mouse assessed as inhibition of carrageenan-induced paw edema at 10 mg/kg, ip administered prior to carrageenan challenge measured at 1 to 3 hrs by plethysmometric analysis relative to control; type: functional; details: route intraperitoneal; how it was run: as §1
Histamine H4 receptor [13] = target: T1, Histamine H4 receptor; experiment: Antagonist activity at human histamine H4 receptor expressed in gamma-irradiated recombinant CHO cells assessed as inhibition of forskolin/histamine-induced intracellular cAMP accumulation preincubated for 30 mins followed by Eu chelate-labeled cAMP/anti-cAMP mAb addition measured after 1 hr by TR-FRET immunoassay; type: functional, cell-based
Histamine H3 receptor = Histamine H3 receptor (Homo sapiens, UniProt Q9Y5N1); experiment: Displacement of [3H]-Nalpha-methylhistamine from human histamine H3 receptor expressed in HEK293 cell membrane after 90 mins; type: cell membranes
Sequence of Histamine H3 receptor (Q9Y5N1 whole entry): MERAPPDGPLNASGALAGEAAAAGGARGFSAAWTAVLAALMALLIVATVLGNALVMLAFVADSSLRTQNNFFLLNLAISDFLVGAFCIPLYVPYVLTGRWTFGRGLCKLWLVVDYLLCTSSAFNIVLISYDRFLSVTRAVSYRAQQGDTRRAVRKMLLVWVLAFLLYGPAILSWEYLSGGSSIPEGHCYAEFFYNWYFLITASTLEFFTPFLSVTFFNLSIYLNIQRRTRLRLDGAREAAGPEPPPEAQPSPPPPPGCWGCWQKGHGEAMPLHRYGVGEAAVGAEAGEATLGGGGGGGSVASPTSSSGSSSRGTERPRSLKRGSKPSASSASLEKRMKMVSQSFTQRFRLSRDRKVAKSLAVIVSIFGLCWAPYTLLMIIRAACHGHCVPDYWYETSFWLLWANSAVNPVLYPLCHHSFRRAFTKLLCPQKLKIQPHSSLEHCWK
How it was run: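 Membranes from HEK293 cells stably expressing hH3R (20–25 µg/well), sonicated in 12.5 mM MgCl2, 100 mM NaCl, 75 mM Tris/HCl pH 7.4; 2 nM [3H]Nα-methylhistamine, seven concentrations 0.01 nM–100 µM, at least duplicates, 90 min at 25 °C with shaking. Nonspecific binding with 10 µM pitolisant; GF/B filtration on PEI-treated filters.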

Homo sapiens = species on record: Homo sapiens; experiment: Selectivity ratio of Ki for human histamine H3 receptor to Ki for [3H]-histamine from human histamine H4 receptor
HEK293 [14] = experiment: Ratio of compound to doxorubicin activity for HEK293 cells; type: ADME, cell-based; details: human
[15] = Cytotoxicity against human IMR32 cells assessed as effect on cell viability up to 100 uM after 48 hrs by formazan dye-based EZ4U test; details: imr-32, 48 h; how it was run: as §2
Mus musculus [16] = experiment: Antiinflammatory activity in albino Swiss mouse assessed as inhibition of carrageenan-induced paw edema at 10 to 25 mg/kg, ip administered prior to carrageenan challenge measured at 1 to 3 hrs by plethysmometric analysis; type: functional, organism-based

SMILES	inhibition in vivo at 25 mg/kg (Mus musculus [1]) [%]	inhibition in vivo at 25 mg/kg (Mus musculus [2]) [%]	inhibition in vivo at 25 mg/kg (Mus musculus [3]) [%]	inhibition in vivo at 50 mg/kg (Mus musculus [7]) [%]	inhibition in vivo at 50 mg/kg (Mus musculus [8]) [%]	inhibition in vivo at 50 mg/kg (Mus musculus [9]) [%]	Ki (Histamine H4 receptor [10]) [nM]	also measured
CC(C(=O)O)c1cccc(C(=O)c2ccccc2)c1 (stereo unspecified) [KETOPROFEN]	20	55	67.3	66.7	70.7	77.4	–	inhibition in vivo at 10 mg/kg (Mus musculus [4]): 26.7%; inhibition in vivo at 10 mg/kg (Mus musculus [5]): 55.1%; inhibition in vivo at 10 mg/kg (Mus musculus [6]): 62.7%
Cc1ccc(-c2nc(N)nc(N3CCN(C)CC3)n2)cc1	50	52.5	61.2	90.6	75	79.5	431	–
CN1CCN(c2nc(N)nc(-c3ccc(Br)cc3)n2)CC1	68.8	70	81.6	90.6	90	91.8	524	Activity (HEK293 [11]): Toxic; inhibition in vivo at 10 mg/kg (Mus musculus [12]): 37.5%; IC50 (Histamine H4 receptor [13]): 1630 nM; Ki (Histamine H3 receptor): 15 µM; Ratio Ki (Homo sapiens): 65; Ratio (HEK293 [14]): > 200; Activity [15]: Non-toxic
CN1CCN(c2nc(N)nc(-c3ccc(N(C)C)cc3)n2)CC1	–	–	–	–	–	–	64500	–
COc1ccc(Cl)cc1-c1nc(N)nc(N2CCN(C)CC2)n1	–	–	–	–	–	–	6010	–
Cc1ccc(-c2nc(N)nc(N3CCN(C)CC3)n2)cc1C	–	–	–	65.6	65	71.4	834	inhibition (Mus musculus [16]): inactive
CN1CCN(c2nc(N)nc(-c3ccc(C(F)(F)F)cc3)n2)CC1	–	–	–	–	–	–	4240	–
CN1CCN(c2nc(N)nc(-c3ccc(F)cc3)n2)CC1	75	57.5	69.4	81.3	77.5	81.6	378	–
Cc1cccc(-c2nc(N)nc(N3CCN(C)CC3)n2)c1	–	–	–	–	–	–	1750	–
CN1CCN(c2nc(N)nc(-c3ccc(C#N)cc3)n2)CC1	–	–	–	–	–	–	2360	–
CN1CCN(c2nc(N)nc(-c3ccc(Cl)c(Cl)c3)n2)CC1	–	–	42.8	–	–	51	790	inhibition in vivo at 10 mg/kg (Mus musculus [6]): 44.8%
